Legend:
Format in all cases: subcellular, Brain
[1] = biological target: D(2) dopamine receptor (Rattus norvegicus, UniProt P61169); test: The compound has been evaluated for its binding affinity towards Dopamine receptor D2 by displacing the radioligand [3H]YM-09151-2 (0.5 nM) in rat striatal synaptosomes.
Outline: (§1)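 Rat striatal synaptosomes were incubated with a ³H-labelled radioligand. Nonspecific binding was defined with excess unlabelled ligand and subtracted: SCH23390 for D1, sulpiride for D2 and GBR12909 for the dopamine transporter. Ki was calculated from IC50 as IC50/(1+[L]/KD), where [L] is the radioligand concentration and KD its dissociation constant.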

[2] = biological target: Sodium-dependent dopamine transporter (Rattus norvegicus, UniProt P23977); test: The compound has been evaluated for its binding affinity towards Dopamine transporter by displacing the radioligand [3H]GBR-12935 (1.0 nM) in rat striatal synaptosomes.; outline: as §1
[3] = biological target: D(1A) dopamine receptor (Rattus norvegicus, UniProt P18901); test: The compound has been evaluated for its binding affinity towards Dopamine receptor D1 by displacing the radioligand [3H]SCH-23390 (1.5 nM) in rat striatal synaptosomes.; outline: as §1
Chain of D(1A) dopamine receptor (P18901 whole entry): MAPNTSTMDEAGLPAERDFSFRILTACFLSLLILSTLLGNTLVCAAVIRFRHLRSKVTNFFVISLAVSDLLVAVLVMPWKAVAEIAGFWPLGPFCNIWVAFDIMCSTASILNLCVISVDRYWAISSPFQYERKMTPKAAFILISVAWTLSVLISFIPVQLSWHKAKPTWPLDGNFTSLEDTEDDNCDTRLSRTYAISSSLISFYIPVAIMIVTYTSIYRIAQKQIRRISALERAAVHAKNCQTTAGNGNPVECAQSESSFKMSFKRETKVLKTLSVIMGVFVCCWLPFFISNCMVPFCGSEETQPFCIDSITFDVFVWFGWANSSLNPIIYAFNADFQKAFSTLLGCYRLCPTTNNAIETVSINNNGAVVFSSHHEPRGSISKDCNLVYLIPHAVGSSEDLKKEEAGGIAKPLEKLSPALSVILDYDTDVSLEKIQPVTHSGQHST

Chain of D(2) dopamine receptor (P61169 whole entry): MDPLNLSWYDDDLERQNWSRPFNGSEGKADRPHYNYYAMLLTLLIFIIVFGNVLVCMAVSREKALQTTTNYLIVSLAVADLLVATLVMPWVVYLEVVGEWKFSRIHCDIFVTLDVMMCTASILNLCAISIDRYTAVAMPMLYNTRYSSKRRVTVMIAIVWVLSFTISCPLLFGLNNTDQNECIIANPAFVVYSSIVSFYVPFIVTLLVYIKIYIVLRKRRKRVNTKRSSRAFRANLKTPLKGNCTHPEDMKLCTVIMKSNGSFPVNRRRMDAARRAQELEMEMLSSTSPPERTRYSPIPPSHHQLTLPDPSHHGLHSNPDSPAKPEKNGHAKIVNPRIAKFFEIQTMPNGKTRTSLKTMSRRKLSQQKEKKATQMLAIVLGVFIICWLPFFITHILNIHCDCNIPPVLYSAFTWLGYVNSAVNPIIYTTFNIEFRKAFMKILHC
Chain of Sodium-dependent dopamine transporter (P23977 whole entry): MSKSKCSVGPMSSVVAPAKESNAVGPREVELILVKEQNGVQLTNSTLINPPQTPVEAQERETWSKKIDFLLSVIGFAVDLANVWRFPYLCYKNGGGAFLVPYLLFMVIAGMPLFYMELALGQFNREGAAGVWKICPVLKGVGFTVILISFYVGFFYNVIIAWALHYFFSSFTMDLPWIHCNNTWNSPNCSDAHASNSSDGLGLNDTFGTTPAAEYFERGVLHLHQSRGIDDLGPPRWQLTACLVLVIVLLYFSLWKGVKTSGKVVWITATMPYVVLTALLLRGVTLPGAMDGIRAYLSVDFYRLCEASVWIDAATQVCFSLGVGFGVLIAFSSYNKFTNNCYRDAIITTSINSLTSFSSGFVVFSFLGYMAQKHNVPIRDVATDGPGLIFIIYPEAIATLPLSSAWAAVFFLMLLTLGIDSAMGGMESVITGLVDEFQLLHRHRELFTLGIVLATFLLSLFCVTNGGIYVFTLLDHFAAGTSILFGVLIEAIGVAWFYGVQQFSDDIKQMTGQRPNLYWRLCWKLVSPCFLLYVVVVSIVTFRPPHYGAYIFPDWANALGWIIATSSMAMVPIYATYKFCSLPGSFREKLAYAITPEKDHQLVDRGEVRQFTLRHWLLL

Row | SMILES | Ki [1] [µM] | Ki [2] [µM] | Ki [3] [µM]
1 | c1ccc(CC2NCCc3ccccc32)cc1 (centres undefined) | 3.57 | 36.6 | 249
2 | Oc1cc2c(cc1O)C(Cc1ccccc1)NCC2 (centres undefined) | 0.64 | 57.6 | 9.27
3 | Oc1ccc(CC2NCCc3ccccc32)cc1O (centres undefined) | 8.79 | 21.5 | 175

Source: ChEMBL document CHEMBL1133134, “Inhibition of dopamine receptors by endogenous amines: binding to striatal receptors and pharmacological effects on locomotor activity” (Bioorg Med Chem Lett, 2000)
